ChEMBL document CHEMBL1138526, “Design, synthesis, and biological activity of boronic acid-based histone deacetylase inhibitors” (J Med Chem, 2009)
Values belong to the compound of their own block, whether it stands above or below them.

Experiments:
Histone deacetylase = experiment: Inhibition of HDAC in human HeLa cell nuclear extracts by fluorimetry; type: cell-based
Histone deacetylase 1 [1] = biological target: T1, Histone deacetylase 1 (Homo sapiens, UniProt Q13547); experiment: Inhibition of human recombinant HDAC1 by fluorimetry
Histone deacetylase 2 = Histone deacetylase 2 (Homo sapiens, UniProt Q92769); experiment: Inhibition of human recombinant HDAC2 by fluorimetry
Histone deacetylase 8 = biological target: T2, Histone deacetylase 8 (Homo sapiens, UniProt Q9BY41); experiment: Inhibition of human recombinant HDAC8 by fluorimetry
T2 sequence (Q9BY41 whole entry): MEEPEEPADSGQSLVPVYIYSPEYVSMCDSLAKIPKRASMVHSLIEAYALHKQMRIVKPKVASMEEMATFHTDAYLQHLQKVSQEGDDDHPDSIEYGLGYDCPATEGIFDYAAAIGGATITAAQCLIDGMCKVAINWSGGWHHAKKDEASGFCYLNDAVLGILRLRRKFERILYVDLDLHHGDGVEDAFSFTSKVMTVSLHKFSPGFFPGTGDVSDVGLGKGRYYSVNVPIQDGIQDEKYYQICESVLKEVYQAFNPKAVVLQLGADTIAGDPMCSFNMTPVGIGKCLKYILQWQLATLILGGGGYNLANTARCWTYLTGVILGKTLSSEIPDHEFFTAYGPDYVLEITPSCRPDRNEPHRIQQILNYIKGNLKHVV

[2] = biological target: T3, Protein deacetylase HDAC6 (Homo sapiens, UniProt Q9UBN7); experiment: Inhibition of human recombinant HDAC6 by fluorimetry
T3 sequence (Q9UBN7 whole entry): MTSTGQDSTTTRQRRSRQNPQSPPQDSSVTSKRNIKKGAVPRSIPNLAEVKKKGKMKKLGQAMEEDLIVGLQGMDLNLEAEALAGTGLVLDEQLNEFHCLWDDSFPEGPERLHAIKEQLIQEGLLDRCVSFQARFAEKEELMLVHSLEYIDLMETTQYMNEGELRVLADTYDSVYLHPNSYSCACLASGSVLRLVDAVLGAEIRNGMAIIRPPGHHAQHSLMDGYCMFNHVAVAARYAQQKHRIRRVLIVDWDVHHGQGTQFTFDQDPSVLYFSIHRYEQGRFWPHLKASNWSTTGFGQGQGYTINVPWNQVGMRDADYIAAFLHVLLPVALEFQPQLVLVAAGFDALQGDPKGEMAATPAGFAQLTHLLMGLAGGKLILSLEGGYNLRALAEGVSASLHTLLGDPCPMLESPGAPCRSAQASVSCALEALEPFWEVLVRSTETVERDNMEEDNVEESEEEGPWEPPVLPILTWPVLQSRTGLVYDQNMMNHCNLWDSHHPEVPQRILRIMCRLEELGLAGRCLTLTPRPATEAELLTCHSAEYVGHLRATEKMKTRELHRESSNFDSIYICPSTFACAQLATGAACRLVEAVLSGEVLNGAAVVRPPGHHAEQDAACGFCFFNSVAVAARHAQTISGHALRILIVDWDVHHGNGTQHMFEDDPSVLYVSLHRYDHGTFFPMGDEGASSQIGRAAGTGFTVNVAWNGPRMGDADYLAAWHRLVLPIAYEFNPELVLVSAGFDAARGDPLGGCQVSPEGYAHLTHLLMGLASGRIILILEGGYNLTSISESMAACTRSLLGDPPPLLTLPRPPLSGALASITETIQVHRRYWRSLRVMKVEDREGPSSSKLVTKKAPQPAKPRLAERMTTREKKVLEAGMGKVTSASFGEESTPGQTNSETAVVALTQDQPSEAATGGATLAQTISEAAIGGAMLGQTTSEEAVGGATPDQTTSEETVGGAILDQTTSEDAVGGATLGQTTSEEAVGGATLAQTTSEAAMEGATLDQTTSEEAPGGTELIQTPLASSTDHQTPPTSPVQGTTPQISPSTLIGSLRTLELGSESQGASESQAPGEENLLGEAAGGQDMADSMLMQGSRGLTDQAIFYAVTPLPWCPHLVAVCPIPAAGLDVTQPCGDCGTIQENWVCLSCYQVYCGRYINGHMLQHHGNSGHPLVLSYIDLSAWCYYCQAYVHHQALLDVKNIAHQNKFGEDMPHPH

MKN-45 = experiment: cells; type: functional; settings: Homo sapiens, MKN-45, 48 h
cells [3] = type: functional; settings: Homo sapiens, HBC5, 48 h
SNB-78 = experiment: cells; type: functional; settings: Homo sapiens, SNB-78, 48 h
HCT-116 = experiment: cells; type: functional; settings: Homo sapiens, HCT-116, 48 h
DMS-114 = experiment: Growth inhibition of human DMS114 cells after 48 hrs by sulforhodamine B assay; type: functional
How it was run: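 GI50 read from growth inhibition of DMS114 lung cancer cells, one line in a nine-line human cancer panel; each value is the mean of two separate experiments.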

LOX IMVI = experiment: cells; type: functional; settings: Homo sapiens, 48 h
SK-OV-3 = experiment: cells; type: functional; settings: Homo sapiens, SK-OV-3, 48 h
cells [4] = type: functional; settings: Homo sapiens, RXF 631, 48 h
PC-3 = experiment: cells; type: functional; settings: Homo sapiens, PC-3, 48 h
[5] = biological target: T4, Histone deacetylase (Homo sapiens) (UniProt Q13547+O15379+Q9UBN7+Q92769+Q9UQL6+Q8WUI4+Q9BY41+Q96DB2+P56524+Q9UKV0+Q969S8); experiment: Inhibition of HDAC in human HeLa cell nuclear extracts at 100 uM by fluorimetry; type: cell-free
[6] = Ratio of GI50 for human MKN45 cells to IC50 for HDAC in human HeLa cells
[7] = Ratio of GI50 for human MKN45 cells to IC50 for human recombinant HDAC1; set-up: species or system MKN-45
[8] = Ratio of GI50 for human MKN45 cells to IC50 for human recombinant HDAC2; set-up: species or system MKN-45
[9] = biological target: T4, Histone deacetylase (Homo sapiens); experiment: Inhibition of HDAC in human HCT116 cells assessed as induction of histone H4 acetylation after 8 hrs by Western blot analysis; type: cell-based; settings: HCT-116
[10] = biological target: T5, Protein deacetylase HDAC6 (Homo sapiens) (UniProt Q9UBN7); experiment: Inhibition of HDAC6 in human HCT116 cells assessed as induction of alpha tubulin acetylation after 8 hrs by Western blot analysis; type: cell-based; settings: HCT-116
T5 sequence (whole entry): T3 sequence (Q9UBN7 whole entry)

Histone deacetylase 1 [11] = biological target: T1, Histone deacetylase 1; experiment: Inhibition of human recombinant HDAC1 at 10 uM by fluorimetry

Sequence of Histone deacetylase 2 (Q92769 whole entry): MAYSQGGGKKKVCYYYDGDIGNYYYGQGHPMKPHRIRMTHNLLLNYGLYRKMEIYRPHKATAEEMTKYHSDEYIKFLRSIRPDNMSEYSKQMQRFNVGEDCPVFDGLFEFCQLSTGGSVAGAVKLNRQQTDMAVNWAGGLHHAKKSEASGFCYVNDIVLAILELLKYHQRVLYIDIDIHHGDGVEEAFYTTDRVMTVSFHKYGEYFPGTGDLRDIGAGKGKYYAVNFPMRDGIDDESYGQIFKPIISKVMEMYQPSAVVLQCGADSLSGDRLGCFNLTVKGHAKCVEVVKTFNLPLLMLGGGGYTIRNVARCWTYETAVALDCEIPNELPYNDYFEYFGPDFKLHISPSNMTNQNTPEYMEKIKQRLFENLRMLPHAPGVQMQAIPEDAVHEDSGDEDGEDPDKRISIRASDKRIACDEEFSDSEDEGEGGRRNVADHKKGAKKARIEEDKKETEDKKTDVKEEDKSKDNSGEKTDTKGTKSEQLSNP
T1 sequence (Q13547 whole entry): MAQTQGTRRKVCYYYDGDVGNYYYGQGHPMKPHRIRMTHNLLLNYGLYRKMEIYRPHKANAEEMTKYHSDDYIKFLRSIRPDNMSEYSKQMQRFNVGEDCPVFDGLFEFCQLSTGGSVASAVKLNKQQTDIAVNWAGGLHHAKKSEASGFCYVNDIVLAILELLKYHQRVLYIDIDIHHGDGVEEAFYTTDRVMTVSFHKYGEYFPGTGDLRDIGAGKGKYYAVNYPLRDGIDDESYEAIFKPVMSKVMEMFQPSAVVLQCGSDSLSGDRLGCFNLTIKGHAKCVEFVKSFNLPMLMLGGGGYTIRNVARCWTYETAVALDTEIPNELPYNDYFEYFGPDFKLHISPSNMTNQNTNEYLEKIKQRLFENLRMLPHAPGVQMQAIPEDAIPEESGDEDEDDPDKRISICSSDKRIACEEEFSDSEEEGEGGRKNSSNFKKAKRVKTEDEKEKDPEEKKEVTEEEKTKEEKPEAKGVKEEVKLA

SMILES: CC(C)(C)OC(=O)NC(CCCCCB(O)O)C(=O)Nc1ccccc1 (stereo unspecified)
- inhibition [5]: 42%
- IC50 (Histone deacetylase): > 100 µM

SMILES: O=C(NC(CCCCCB(O)O)C(=O)Nc1cccc(-c2ccccc2)c1)c1cc2ccccc2[nH]1 (stereo unspecified)
- IC50 (Histone deacetylase): 11 µM

SMILES: CC(C)(C)OC(=O)NC(CCCCCB(O)O)C(=O)Nc1cccc(Oc2ccccc2)c1 (stereo unspecified)
- inhibition [5]: 38%
- IC50 (Histone deacetylase): > 100 µM

SMILES: CC(C)(C)OC(=O)NC(CCCCCB(O)O)C(=O)Nc1cnc2ccccc2c1 (stereo unspecified)
- inhibition [5]: 86%
- IC50 (Histone deacetylase): 16 µM

SMILES: O=C(NC(CCCCCB(O)O)C(=O)Nc1cccc(-c2ccccc2)c1)c1ccc2ccccc2n1 (stereo unspecified)
- IC50 (Histone deacetylase): > 100 µM

SMILES: O=C(Nc1ccccc1)C(CCCCCB(O)O)C(=O)Nc1cccc(-c2ccccc2)c1 (stereo unspecified)
- IC50 (Histone deacetylase): 30 µM

SMILES: O=C(CCCCCCB(O)O)Nc1cccc(Oc2ccccc2)c1
- inhibition [5]: 1.8%
- IC50 (Histone deacetylase): > 100 µM

SMILES: CC(C)(C)OC(=O)NC(CCCCCB(O)O)C(=O)Nc1ccc(Oc2ccccc2)cc1 (stereo unspecified)
- inhibition [5]: 15%
- IC50 (Histone deacetylase): > 100 µM

SMILES: O=C(CCCCCCB(O)O)Nc1ccccc1
- inhibition [5]: 37%
- IC50 (Histone deacetylase): > 100 µM

SMILES: O=C(CCCCCCB(O)O)Nc1cnc2ccccc2c1
- inhibition [5]: 32%
- IC50 (Histone deacetylase): > 100 µM

SMILES: O=C(CCCCCCB(O)O)Nc1cccc(-c2ccccc2)c1
- inhibition [5]: 40%
- IC50 (Histone deacetylase): > 100 µM

SMILES: CN(C)c1ccc(C(=O)NC(CCCCCB(O)O)C(=O)Nc2cccc(-c3ccccc3)c2)cc1 (stereo unspecified)
- IC50 (Histone deacetylase): 13 µM

SMILES: O=C(CCCCCCB(O)O)Nc1ccc(Oc2ccccc2)cc1
- inhibition [5]: 2.2%
- IC50 (Histone deacetylase): > 100 µM

SMILES: O=C(CCCCCCC(=O)Nc1ccccc1)NO [VORINOSTAT]
- GI50 (DMS-114): 2.9 µM

SMILES: CC(C)(C)OC(=O)NC(CCCCCB(O)O)C(=O)Nc1nc2ccccc2s1 (stereo unspecified)
- inhibition [5]: 78%
- IC50 (Histone deacetylase): 23 µM

SMILES: O=C(NC(CCCCCB(O)O)C(=O)Nc1cccc(-c2ccccc2)c1)c1cscn1 (stereo unspecified)
- IC50 (Histone deacetylase): 4.7 µM

SMILES: O=C(CCCCCCB(O)O)Nc1nc2ccccc2s1
- inhibition [5]: 5.1%
- IC50 (Histone deacetylase): > 100 µM

SMILES: O=C(NC(CCCCCB(O)O)C(=O)Nc1cccc(-c2ccccc2)c1)OCc1ccccc1 (stereo unspecified)
- IC50 (Histone deacetylase): 4.2 µM

SMILES: CC(C)(C)OC(=O)NC(CCCCCB(O)O)C(=O)Nc1cccc(-c2ccccc2)c1 (stereo unspecified)
- inhibition [5]: 85%
- IC50 (Histone deacetylase): 12 µM

The next lines start with results.

- IC50 (Histone deacetylase): 24 µM
- IC50 (Histone deacetylase 1 [1]): > 100 µM
- IC50 (Histone deacetylase 2): > 100 µM
- IC50 (Histone deacetylase 8): > 100 µM
- IC50 [2]: 5.6 µM
- GI50 (MKN-45): 21 µM
- GI50 (HCT-116): 16 µM
- GI50 (SK-OV-3): 19 µM
- GI50 (PC-3): 18 µM
SMILES: O=C(N[C@H](CCCCCB(O)O)C(=O)Nc1cccc(-c2ccccc2)c1)c1cncs1
- GI50 (cells [3]): 20 µM
- GI50 (SNB-78): 13 µM
- GI50 (DMS-114; Homo sapiens, DMS-114, 48 h): 17 µM
- GI50 (LOX IMVI): 19 µM
- GI50 (cells [4]): 19 µM

- IC50 (Histone deacetylase): 0.92 µM
- IC50 (Histone deacetylase 1 [1]): 2.2 µM
- IC50 (Histone deacetylase 2): 0.53 µM
- IC50 (Histone deacetylase 8): 6.6 µM
- IC50 [2]: 0.11 µM
- GI50 (MKN-45): 3.5 µM
- GI50 (HCT-116): 0.73 µM
- GI50 (SK-OV-3): 2.2 µM
- GI50 (PC-3): 6.7 µM
- Activity [9]: Dose-dependent effect
- Activity [10]: Dose-dependent effect
SMILES: O=C(N[C@@H](CCCCCB(O)O)C(=O)Nc1cccc(-c2ccccc2)c1)c1cncs1
- Ratio [6]: 3.8
- Ratio [7]: 1.6
- Ratio [8]: 6.6
- GI50 (cells [3]): 6.5 µM
- GI50 (SNB-78): 9.1 µM
- GI50 (DMS-114; Homo sapiens, DMS-114, 48 h): 2.4 µM
- GI50 (LOX IMVI): 1.3 µM
- GI50 (cells [4]): 3.2 µM

- IC50 (Histone deacetylase): 17 µM
- IC50 (Histone deacetylase 1 [1]): > 100 µM
- IC50 (Histone deacetylase 2): > 100 µM
- IC50 (Histone deacetylase 8): > 100 µM
- IC50 [2]: 24 µM
SMILES: O=C(N[C@H](CCCCCB(O)O)C(=O)Nc1cccc(-c2ccccc2)c1)c1ccccc1

- IC50 (Histone deacetylase): 2 µM
SMILES: O=C(NC(CCCCCB(O)O)C(=O)Nc1cccc(-c2ccccc2)c1)c1ccccc1 (stereo unspecified)

- IC50 (Histone deacetylase): 1.6 µM
- IC50 (Histone deacetylase 1 [1]): > 10 µM
- IC50 (Histone deacetylase 2): 3.6 µM
- IC50 (Histone deacetylase 8): > 100 µM
- IC50 [2]: 1.1 µM
- inhibition (Histone deacetylase 1 [11]): 38%
- GI50 (MKN-45): 9.3 µM
- Activity [9]: Dose-dependent effect
- Activity [10]: Dose-dependent effect
SMILES: O=C(N[C@@H](CCCCCB(O)O)C(=O)Nc1cccc(-c2ccccc2)c1)c1ccccc1
- Ratio [6]: 5.8
- Ratio [7]: < 0.93
- Ratio [8]: 2.6

- IC50 (Histone deacetylase): 15 µM
- IC50 (Histone deacetylase 1 [1]): > 100 µM
- IC50 (Histone deacetylase 2): 99 µM
- IC50 (Histone deacetylase 8): > 100 µM
- IC50 [2]: 14 µM
SMILES: O=C(N[C@H](CCCCCB(O)O)C(=O)Nc1cccc(-c2ccccc2)c1)c1cccnc1

- IC50 (Histone deacetylase): 1.4 µM
SMILES: O=C(NC(CCCCCB(O)O)C(=O)Nc1cccc(-c2ccccc2)c1)c1cncs1 (stereo unspecified)

- IC50 (Histone deacetylase): 1.4 µM
- IC50 (Histone deacetylase 1 [1]): 2.8 µM
- IC50 (Histone deacetylase 2): 0.83 µM
- IC50 (Histone deacetylase 8): 23 µM
- IC50 [2]: 0.32 µM
- GI50 (MKN-45): 5.5 µM
- Activity [9]: Dose-dependent effect
- Activity [10]: Dose-dependent effect
SMILES: O=C(N[C@@H](CCCCCB(O)O)C(=O)Nc1cccc(-c2ccccc2)c1)c1cccnc1
- Ratio [6]: 3.9
- Ratio [7]: 2
- Ratio [8]: 6.6

- IC50 (Histone deacetylase): 51 µM
SMILES: O=C(Nc1cccnc1)C(CCCCCB(O)O)C(=O)Nc1cccc(-c2ccccc2)c1 (stereo unspecified)

- IC50 (Histone deacetylase): 2 µM
SMILES: O=C(NC(CCCCCB(O)O)C(=O)Nc1cccc(-c2ccccc2)c1)c1cccnc1 (stereo unspecified)
